Assays:
[1] = Inhibition of sodium channel at 30 uM by patch-clamp technique
[2] = target: Neuronal acetylcholine receptor subunit alpha-7 (Homo sapiens, UniProt P36544); assay: Agonist activity at human recombinant alpha7 nAChR expressed in rat GH3 cells by calcium influx assay; type: functional, cell-based
In short: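 GH3 cells recombinantly expressing human α7 nAChR; agonist activity. Each compound run in duplicate. EC50 taken from individual 8-point concentration-response curves and expressed as pEC50, with Emax given in %.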

Homo sapiens [3] = species: Homo sapiens; assay: Selectivity for human alpha3beta4 nAChR over human alpha7 nAChR
[4] = target: Voltage-gated inwardly rectifying potassium channel KCNH2 (Homo sapiens, UniProt Q12809); assay: Inhibition of human ERG by patch-clamp technique
[5] = target: Neuronal acetylcholine receptor; alpha3/beta4 (Homo sapiens, UniProt P30926+P32297); assay: Antagonist activity at human alpha3beta4 nAChR expressed in HEK293 cells by calcium influx assay; type: functional, cell-based
[6] = target: Neuronal acetylcholine receptor; alpha4/beta2 (Homo sapiens, UniProt P17787+P43681); assay: Antagonist activity at human alpha4beta2 nAChR expressed in HEK293 cells by calcium influx assay; type: functional, cell-based
[7] = target: Acetylcholine receptor; alpha1/beta1/delta/gamma (Homo sapiens, UniProt P02708+P07510+P11230+Q07001); assay: Antagonist activity at human alpha-1-beta-1-gamma-delta nAChR expressed in human TE671 cells by calcium influx assay; type: functional, cell-based, TE-671
[8] = target: T1, 5-hydroxytryptamine receptor 3A (Homo sapiens, UniProt P46098); assay: Antagonist activity at human 5HT3 receptor by calcium influx assay; type: functional
T1 sequence (P46098 whole entry): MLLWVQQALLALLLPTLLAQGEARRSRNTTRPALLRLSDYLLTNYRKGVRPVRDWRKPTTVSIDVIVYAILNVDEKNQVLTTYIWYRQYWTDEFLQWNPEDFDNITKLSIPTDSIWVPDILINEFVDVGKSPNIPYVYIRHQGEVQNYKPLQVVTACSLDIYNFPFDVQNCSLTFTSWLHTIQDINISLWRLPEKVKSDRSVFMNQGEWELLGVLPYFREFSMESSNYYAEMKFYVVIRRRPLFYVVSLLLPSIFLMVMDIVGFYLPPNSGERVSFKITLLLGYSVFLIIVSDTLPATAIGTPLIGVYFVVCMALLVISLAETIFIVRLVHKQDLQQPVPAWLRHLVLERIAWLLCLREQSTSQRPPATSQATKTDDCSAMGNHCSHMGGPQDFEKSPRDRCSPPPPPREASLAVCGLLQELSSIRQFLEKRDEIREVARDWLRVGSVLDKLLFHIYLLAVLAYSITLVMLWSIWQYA

Homo sapiens [9] = species: Homo sapiens; assay: Selectivity for human alpha4beta2 nAChR over human alpha7 nAChR
Homo sapiens [10] = species: Homo sapiens; assay: Selectivity for human alpha-1-beta-1-gamma-delta nAChR over human alpha7 nAChR
Homo sapiens [11] = species: Homo sapiens; assay: Selectivity for human 5HT3 receptor over human alpha7 nAChR
Heart = assay: Toxicity in langendorff isolated rabbit heart assessed as effect on QT interval prolongation up to 10 uM by whole heart assay; type: tissue-based, Oryctolagus cuniculus
In short: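 Langendorff isolated rabbit heart, ex vivo whole-heart preparation. QT interval monitored at concentrations up to 10 µM.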

[12] = Octanol-water partition coefficient, log P of the compound; type: physicochemical
[13] = Protein binding in human plasma assessed as fraction unbound; type: ADME, cell-free
In short: (§1)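 Binding to human and rat plasma protein, reported as the free (unbound) fraction in %.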

[14] = Protein binding in rat plasma assessed as fraction unbound; type: ADME, cell-free; in short: as §1
[15] = Metabolic stability in mouse liver microsomes assessed as hepatic extraction ratio; type: ADME, Microsome; settings: read-out: Activity
In short: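 Compound incubated with mouse or human liver microsomes. In vitro hepatic extraction ratio reported as % compound depleted at the end of the experiment; half-life also given.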

Brain [16] = assay: Drug level in DBA/2 mouse brain at 30 umol/kg, po after 1 hr; type: ADME, organism-based; settings: in vivo
In short: (§2)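 Mice (n = 6) dosed 30 µmol/kg po. Brain and plasma levels measured at 1 h and 4 h after dosing, reported as pmol/g.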

Mus musculus [17] = assay: Plasma concentration in DBA/2 mouse at 30 umol/kg, po after 1 hr; type: ADME, organism-based; settings: in vivo; in short: as §2
Brain [18] = assay: Drug level in DBA/2 mouse brain at 30 umol/kg, po after 4 hrs; type: ADME, organism-based; settings: in vivo; in short: as §2
Mus musculus [19] = assay: Plasma concentration in DBA/2 mouse at 30 umol/kg, po after 4 hrs; type: ADME, organism-based; settings: in vivo; in short: as §2
[20] = target: T2, Muscarinic acetylcholine receptor M1 (Homo sapiens, UniProt P11229); assay: Inhibition of human recombinant muscarinic M1 receptor
T2 sequence (P11229 whole entry): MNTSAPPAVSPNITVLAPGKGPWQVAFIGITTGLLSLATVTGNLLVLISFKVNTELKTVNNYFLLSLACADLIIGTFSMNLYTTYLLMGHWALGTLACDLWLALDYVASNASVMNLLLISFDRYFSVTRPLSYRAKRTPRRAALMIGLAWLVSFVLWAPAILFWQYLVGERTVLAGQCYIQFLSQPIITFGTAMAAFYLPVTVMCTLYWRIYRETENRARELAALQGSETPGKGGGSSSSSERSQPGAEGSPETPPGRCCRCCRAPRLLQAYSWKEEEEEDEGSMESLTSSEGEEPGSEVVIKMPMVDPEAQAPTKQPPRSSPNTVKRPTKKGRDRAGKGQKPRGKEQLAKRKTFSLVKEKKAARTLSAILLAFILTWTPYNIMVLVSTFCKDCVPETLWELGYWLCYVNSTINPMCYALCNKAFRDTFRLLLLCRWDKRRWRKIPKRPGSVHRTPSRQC

[21] = target: T3, Muscarinic acetylcholine receptor M2 (Homo sapiens, UniProt P08172); assay: Inhibition of human recombinant muscarinic M2 receptor
T3 sequence (P08172 whole entry): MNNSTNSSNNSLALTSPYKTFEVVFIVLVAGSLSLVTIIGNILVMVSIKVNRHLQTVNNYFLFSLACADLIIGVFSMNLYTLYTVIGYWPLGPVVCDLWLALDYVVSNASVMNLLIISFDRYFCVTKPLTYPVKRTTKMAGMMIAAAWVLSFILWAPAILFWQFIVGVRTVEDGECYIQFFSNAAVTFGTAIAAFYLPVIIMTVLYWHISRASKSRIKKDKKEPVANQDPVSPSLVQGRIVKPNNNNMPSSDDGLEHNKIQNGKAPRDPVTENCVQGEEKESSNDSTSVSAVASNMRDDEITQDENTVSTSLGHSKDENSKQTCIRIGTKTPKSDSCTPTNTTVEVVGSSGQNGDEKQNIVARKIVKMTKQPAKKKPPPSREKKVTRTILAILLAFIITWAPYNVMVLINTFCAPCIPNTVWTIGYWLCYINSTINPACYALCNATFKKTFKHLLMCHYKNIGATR

[22] = target: Muscarinic acetylcholine receptor M3 (Homo sapiens, UniProt P20309); assay: Inhibition of human recombinant muscarinic M3 receptor
[23] = target: T4, Muscarinic acetylcholine receptor M4 (Homo sapiens, UniProt P08173); assay: Inhibition of human recombinant muscarinic M4 receptor
T4 sequence (P08173 whole entry): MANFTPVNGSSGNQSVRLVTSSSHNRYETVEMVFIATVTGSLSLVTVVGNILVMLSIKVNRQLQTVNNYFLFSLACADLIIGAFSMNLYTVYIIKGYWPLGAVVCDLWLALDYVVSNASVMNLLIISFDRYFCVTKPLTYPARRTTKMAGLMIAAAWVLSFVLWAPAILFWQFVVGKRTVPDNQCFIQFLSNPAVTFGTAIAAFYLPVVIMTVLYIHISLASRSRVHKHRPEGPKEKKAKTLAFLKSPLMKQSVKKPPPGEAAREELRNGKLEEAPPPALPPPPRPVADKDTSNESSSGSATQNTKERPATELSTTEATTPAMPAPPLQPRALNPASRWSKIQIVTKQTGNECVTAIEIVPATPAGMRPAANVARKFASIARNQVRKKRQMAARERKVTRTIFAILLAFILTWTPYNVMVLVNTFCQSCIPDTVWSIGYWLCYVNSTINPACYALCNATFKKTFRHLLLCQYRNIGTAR

[24] = target: T5, Muscarinic acetylcholine receptor M5 (Homo sapiens, UniProt P08912); assay: Inhibition of human recombinant muscarinic M5 receptor
T5 sequence (P08912 whole entry): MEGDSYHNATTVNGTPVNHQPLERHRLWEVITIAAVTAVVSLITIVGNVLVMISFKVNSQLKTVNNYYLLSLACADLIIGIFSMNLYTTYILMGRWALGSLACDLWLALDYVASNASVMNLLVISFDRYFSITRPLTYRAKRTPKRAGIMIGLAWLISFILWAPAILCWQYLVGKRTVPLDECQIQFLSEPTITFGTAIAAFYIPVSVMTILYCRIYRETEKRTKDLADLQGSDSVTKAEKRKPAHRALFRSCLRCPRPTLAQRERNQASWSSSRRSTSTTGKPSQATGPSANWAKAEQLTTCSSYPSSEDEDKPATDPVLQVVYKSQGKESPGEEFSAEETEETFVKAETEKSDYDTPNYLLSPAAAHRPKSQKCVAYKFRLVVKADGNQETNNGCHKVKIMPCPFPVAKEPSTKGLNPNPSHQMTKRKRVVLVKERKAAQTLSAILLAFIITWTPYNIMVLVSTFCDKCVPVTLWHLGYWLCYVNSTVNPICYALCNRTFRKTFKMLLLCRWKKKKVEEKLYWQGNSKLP

Neuronal acetylcholine receptor; alpha4/beta2, sequence (P17787 whole entry): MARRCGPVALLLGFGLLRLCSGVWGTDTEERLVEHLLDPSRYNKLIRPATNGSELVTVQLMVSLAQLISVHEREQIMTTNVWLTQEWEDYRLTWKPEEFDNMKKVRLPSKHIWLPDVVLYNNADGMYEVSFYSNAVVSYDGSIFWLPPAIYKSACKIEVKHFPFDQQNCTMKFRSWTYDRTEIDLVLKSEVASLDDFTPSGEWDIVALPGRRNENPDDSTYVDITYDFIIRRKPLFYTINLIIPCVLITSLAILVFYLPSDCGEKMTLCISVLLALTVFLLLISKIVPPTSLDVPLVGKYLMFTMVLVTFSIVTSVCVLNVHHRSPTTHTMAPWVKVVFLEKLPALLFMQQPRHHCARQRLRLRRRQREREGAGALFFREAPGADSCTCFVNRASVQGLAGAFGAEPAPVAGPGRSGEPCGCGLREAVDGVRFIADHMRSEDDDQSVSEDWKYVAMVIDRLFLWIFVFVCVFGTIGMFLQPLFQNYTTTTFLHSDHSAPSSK
Neuronal acetylcholine receptor; alpha4/beta2, sequence (P43681 whole entry): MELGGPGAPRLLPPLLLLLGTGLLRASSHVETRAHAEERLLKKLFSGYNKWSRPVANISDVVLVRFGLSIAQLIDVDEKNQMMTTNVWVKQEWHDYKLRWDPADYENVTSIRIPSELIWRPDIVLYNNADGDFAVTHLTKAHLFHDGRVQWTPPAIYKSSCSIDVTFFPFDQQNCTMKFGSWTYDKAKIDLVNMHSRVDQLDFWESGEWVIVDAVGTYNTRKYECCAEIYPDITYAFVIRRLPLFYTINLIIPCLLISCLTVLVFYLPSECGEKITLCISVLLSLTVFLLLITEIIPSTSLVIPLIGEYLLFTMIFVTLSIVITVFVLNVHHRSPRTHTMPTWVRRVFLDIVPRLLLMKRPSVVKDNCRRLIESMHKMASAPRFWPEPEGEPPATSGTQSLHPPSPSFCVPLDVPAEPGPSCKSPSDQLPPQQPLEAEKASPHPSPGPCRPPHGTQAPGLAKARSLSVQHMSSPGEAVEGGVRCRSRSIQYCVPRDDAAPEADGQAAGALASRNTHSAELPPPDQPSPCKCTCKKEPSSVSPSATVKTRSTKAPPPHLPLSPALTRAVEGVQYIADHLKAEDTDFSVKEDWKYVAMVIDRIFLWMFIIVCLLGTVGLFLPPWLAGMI
Neuronal acetylcholine receptor subunit alpha-7, sequence (P36544 whole entry): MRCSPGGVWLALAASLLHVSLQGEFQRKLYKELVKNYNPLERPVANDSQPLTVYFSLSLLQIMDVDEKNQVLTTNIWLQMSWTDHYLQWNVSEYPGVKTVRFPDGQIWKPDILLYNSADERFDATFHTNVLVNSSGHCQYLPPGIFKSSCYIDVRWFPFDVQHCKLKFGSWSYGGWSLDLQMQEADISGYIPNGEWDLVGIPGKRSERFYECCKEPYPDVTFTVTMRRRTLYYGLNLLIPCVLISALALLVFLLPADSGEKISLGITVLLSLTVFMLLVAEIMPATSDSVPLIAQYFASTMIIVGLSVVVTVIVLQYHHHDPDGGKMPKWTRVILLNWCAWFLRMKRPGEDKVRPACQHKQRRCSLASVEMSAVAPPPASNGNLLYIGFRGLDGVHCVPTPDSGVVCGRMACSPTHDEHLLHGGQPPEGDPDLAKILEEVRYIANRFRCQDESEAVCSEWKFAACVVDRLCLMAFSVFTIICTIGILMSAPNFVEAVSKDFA
Acetylcholine receptor; alpha1/beta1/delta/gamma, sequence (P02708 whole entry): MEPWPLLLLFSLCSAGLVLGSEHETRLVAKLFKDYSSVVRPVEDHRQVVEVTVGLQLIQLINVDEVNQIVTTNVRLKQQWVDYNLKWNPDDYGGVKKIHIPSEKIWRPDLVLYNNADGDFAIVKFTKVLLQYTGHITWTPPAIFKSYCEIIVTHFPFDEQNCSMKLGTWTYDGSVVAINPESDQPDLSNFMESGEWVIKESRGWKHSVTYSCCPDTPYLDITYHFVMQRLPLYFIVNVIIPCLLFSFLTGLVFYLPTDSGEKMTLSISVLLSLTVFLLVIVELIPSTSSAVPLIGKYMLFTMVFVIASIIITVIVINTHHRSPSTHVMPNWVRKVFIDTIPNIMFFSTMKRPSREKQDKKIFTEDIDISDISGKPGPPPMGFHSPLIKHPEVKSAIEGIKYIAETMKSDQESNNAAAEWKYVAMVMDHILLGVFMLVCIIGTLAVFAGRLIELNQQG
Acetylcholine receptor; alpha1/beta1/delta/gamma, sequence (P07510 whole entry): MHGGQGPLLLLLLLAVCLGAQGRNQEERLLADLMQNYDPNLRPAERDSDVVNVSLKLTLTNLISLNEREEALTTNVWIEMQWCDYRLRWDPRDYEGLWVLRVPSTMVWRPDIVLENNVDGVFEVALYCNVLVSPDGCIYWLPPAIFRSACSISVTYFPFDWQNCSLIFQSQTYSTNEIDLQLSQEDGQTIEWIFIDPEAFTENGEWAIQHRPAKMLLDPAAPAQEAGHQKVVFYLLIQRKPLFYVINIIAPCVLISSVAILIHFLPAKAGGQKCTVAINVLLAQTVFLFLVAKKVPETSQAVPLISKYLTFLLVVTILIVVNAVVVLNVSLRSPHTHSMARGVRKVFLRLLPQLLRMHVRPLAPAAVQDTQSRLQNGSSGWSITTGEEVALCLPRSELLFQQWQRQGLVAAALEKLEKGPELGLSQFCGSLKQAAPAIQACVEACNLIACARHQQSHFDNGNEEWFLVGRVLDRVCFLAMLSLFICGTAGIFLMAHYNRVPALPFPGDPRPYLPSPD
Acetylcholine receptor; alpha1/beta1/delta/gamma, sequence (P11230 whole entry): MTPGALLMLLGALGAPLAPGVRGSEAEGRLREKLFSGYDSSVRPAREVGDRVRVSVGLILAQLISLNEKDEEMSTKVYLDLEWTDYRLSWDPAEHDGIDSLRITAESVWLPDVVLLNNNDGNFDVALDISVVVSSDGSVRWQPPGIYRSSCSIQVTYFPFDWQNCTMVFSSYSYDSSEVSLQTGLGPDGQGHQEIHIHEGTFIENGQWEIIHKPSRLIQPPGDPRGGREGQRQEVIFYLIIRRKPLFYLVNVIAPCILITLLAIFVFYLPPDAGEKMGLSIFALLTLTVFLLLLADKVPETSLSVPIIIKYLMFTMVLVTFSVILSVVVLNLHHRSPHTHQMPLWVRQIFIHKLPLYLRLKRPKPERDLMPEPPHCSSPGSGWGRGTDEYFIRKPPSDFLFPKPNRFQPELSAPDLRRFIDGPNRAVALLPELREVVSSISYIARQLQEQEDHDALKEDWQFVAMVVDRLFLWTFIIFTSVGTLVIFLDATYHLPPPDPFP
Acetylcholine receptor; alpha1/beta1/delta/gamma, sequence (Q07001 whole entry): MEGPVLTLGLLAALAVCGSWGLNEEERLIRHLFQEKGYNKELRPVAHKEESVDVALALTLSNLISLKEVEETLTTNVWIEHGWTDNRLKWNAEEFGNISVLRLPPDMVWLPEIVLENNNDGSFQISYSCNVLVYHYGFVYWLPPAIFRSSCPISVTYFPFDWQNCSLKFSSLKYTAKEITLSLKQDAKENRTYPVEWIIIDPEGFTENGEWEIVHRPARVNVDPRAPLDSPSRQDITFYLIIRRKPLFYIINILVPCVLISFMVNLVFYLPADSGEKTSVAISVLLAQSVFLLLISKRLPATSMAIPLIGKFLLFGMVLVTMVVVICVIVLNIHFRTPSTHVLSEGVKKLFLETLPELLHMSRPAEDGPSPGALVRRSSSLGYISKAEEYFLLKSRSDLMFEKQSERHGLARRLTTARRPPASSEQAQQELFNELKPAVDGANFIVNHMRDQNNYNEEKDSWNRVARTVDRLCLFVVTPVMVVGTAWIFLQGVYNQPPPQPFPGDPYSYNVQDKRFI
Neuronal acetylcholine receptor; alpha3/beta4, sequence (P30926 whole entry): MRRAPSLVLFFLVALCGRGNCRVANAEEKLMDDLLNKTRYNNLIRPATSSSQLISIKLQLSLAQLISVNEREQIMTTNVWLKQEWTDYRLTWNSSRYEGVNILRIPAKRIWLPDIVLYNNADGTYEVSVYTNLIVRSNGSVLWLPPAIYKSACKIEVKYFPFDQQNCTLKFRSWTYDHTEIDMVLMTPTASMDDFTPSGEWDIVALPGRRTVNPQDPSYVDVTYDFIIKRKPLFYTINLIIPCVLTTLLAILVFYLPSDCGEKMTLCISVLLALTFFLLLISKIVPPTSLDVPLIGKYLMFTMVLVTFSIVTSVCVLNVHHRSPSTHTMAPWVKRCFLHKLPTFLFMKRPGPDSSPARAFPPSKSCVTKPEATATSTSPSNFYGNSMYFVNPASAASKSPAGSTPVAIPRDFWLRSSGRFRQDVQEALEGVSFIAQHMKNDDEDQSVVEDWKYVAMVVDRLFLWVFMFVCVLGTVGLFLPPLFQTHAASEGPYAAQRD
Neuronal acetylcholine receptor; alpha3/beta4, sequence (P32297 whole entry): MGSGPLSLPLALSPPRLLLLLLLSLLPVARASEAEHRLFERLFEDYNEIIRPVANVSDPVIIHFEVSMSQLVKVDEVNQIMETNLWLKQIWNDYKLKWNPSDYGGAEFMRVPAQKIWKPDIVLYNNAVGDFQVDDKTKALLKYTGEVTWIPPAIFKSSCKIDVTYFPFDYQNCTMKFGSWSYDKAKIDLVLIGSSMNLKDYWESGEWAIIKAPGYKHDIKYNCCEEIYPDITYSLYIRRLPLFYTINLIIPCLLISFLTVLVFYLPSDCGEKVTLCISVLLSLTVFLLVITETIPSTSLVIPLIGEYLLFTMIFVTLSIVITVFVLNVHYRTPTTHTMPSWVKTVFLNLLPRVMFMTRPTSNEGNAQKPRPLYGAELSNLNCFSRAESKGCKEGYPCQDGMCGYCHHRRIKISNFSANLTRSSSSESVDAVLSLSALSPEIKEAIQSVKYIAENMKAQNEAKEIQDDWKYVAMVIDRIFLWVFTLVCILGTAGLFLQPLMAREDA

CN1C(=O)[C@@H](CN2CCCCC2)C[C@H]1C#Cc1ccccc1 (relative stereo) gave an inhibition [1] of 33%, an EC50 [2] of 0.01 µM and an Emax [2] of 104%. For the same molecule, the Ratio (Homo sapiens [3]) was 126, the IC50 [4] was 6.85 µM and the IC50 [5] was 1.26 µM. The IC50 [6] was 7.94 µM, the IC50 [7] was 12.6 µM and the IC50 [8] was 251 µM. For the same molecule, the Ratio (Homo sapiens [9]) was 820, the Ratio (Homo sapiens [10]) was 1300 and the Ratio (Homo sapiens [11]) was 26400. The Activity (Heart) was “Non-toxic”, the logP [12] was 3.7 and the fraction unbound [13] was 0.17. It also gave a fraction unbound [14] of 0.31, a hepatic extraction ratio [15] of 0.9 and a Drug uptake (Brain [16]) of 239 pmol/g. The Cp (Mus musculus [17]) was 18 pmol/g, the Drug uptake (Brain [18]) was 64 pmol/g and the Cp (Mus musculus [19]) was 4 pmol/g.

For C[C@H](OC(=O)N[C@@H]1CN2CCC1CC2)c1ccccc1F, the Ratio (Homo sapiens [3]) was 200, the IC50 [5] was 20 µM and the IC50 [6] was 25.1 µM. For the same molecule, the IC50 [7] was 126 µM, the IC50 [8] was 20 µM and the Ratio (Homo sapiens [9]) was 251. For the same molecule, the Ratio (Homo sapiens [10]) was 1260, the Ratio (Homo sapiens [11]) was 200 and the IC50 [20] was over 10 µM. It also gave an IC50 [21] of over 10 µM, an IC50 [22] of over 10 µM and an IC50 [23] of over 10 µM. The IC50 [24] was over 10 µM.

From ChEMBL document CHEMBL1153277 (Bioorg Med Chem Lett, 2009)
